Assay outcomes deposited in PubChem BioAssay by The Scripps Research Institute Molecular Screening Center.
HTRA1 inhibitor = HTRA1 (human) protease inhibition; Q92743; recombinant HTRA1, FP-rhodamine activity-based probe, fluorescence polarization; inhibition, % at 5.96 µM; 340,000 compounds, 0.5% hits; in the data active = inhibition above about 36%;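 also: 0% = enzyme with DMSO and 100% = wells lacking enzyme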
PAFAH1B2 inh = blocks human PAF acetylhydrolase 1b catalytic subunit 2; P68402; recombinant PAFAH1B2, FP-rhodamine activity probe, fluorescence polarization; inhibition, % at 3.39 µM; 340,000 compounds, 1.2% hits;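 active = inhibition above the mean of all tested compounds plus 3 SD, cut at about 24% in these data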;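 also: 0% = enzyme with DMSO and 100% = wells lacking PAFAH1B2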
mABHD4 FP = inhibits mouse alpha/beta hydrolase domain 4; Q8VD66; purified mABHD4, FP-Rh probe fluorescence polarization; inhibition, % at 8.92 µM; 370,000 compounds, 0.54% hits;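 active = inhibition exceeding the mean over every tested compound plus 3 SD, cut at about 30% in these data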;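 also: 0% = plate median of compound wells and 100% = S159A mutant with DMSO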
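Assay system: mouse ABHD4 enzyme, wild type / Also added: fluorescent activity-based probe FP-Rh / Doses: single nominal dose of 8.92 µM, 0.89% DMSO final / Timing: 45 min compound pre-incubation plus 60 min probe step, 25 °C / Signal: FP readout, ex 525 nm / em 598 nm / Control set: S159A mutant/DMSO as 100%, compound-well median as 0%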
PAFAH2 FP inh = PAFAH2 (human) inhibition | Q99487 | recombinant PAFAH2, FP-rhodamine activity probe, fluorescence polarization | inhibition, % at 3.39 µM | 340,000 compounds, 0.99% hits;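 active = inhibition above the mean over all tested compounds plus 3 SD, cut at about 30% in these data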;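 also: inhibitors block probe labeling of enzyme so polarization drops; 0% = enzyme with DMSO and 100% = wells lacking PAFAH2 protein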
pPAFAH inh = inhibitors of human plasma PAF acetylhydrolase (pPAFAH); Q13093; recombinant pPAFAH, FP-rhodamine probe fluorescence polarization; inhibition, % at 3.39 µM; 330,000 compounds, 1.5% hits; AID 463082;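 active = inhibition above the mean inhibition across the screen plus 3 SD, cut at about 25% in these data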;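 also: inhibitors block binding of the rhodamine activity-based probe so polarization drops; 0% = enzyme with DMSO and 100% = wells lacking pPAFAH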
Target sequence (Q13093 whole entry, looked up): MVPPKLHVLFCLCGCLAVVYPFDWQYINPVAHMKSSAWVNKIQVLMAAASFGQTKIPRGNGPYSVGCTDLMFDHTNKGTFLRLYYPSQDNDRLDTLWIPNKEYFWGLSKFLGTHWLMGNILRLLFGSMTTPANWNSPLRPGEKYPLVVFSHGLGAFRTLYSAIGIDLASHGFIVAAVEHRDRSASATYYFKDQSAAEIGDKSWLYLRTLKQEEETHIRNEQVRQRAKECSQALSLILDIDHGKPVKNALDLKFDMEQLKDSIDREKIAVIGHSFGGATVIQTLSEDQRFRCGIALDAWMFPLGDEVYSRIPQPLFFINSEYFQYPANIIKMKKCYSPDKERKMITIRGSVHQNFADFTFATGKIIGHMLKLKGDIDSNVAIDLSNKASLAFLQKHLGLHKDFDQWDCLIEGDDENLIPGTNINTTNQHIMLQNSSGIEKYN
PAFAH1B3 inh = inhibitors of human PAFAH1B3. Q15102. recombinant PAFAH1B3, FP-rhodamine probe, fluorescence polarization. inhibition, % at 3.39 µM. 340,000 compounds, 0.28% hits. AID 492972;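 active = inhibition above the screen-wide average of all tested compounds plus 3 SD, cut at about 25% in these data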;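 also: 0% = enzyme with DMSO only and 100% = wells lacking PAFAH1B3 protein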
An asterisk follows results filed as active; . = no result shown. Only some compounds are listed: those with a hit (about 2.8% of all), similar ones and a draw of the others.

SMILES	HTRA1 inhibitor	PAFAH1B2 inh	mABHD4 FP	PAFAH2 FP inh	pPAFAH inh	PAFAH1B3 inh
Cc1ccc(C(=O)NCc2ccco2)cc1S(=O)(=O)Nc1cccc(C)c1C	-12	5	6	3	33*	5
CC(Oc1ccccc1)C(=O)N=C1SC2CS(=O)(=O)CC2N1Cc1ccc(F)cc1 (stereo not drawn)	-3	6	-2	2	26*	2
O=C(Cn1c(O)c(/C=C2\C=Nc3ccccc32)sc1=O)N1CCOCC1	-1	4	6	-3	5	1
CC1(OC(=O)c2cccs2)C(=O)C=C2C=C(c3ccc(C#N)cc3)OC=C2C1=O (stereo not drawn)	.	.	.	.	45*	.
COC(=O)[C@]1(C)N[C@H](c2ccc(-c3ccc(Cl)c(Cl)c3)c(OC)c2)[C@@H]2C(=O)N(C)C(=O)[C@@H]21	-17	1	-13	0	30*	1
Cc1cc(NC(=O)c2ccc(NS(=O)(=O)c3ccc(C)c(C)c3)cc2)no1	.	.	-4	.	.	.
O=C(NCC(c1ccccc1)c1ccccc1)[C@H](Cc1c[nH]c2ccccc12)NC1(C(=O)NC2CCCCC2)CCCCCC1	.	.	4	.	.	.
Cc1cc([N+](=O)[O-])cc(/C=N/n2c(C)nc3ccccc3c2=O)c1O	6	2	1	11	11	13
Cc1ccc(CCNS(=O)(=O)c2ccc3c(c2)C(C)(C)C(=O)N3C)cc1	-5	11	-2	-9	25*	0
CC(C)(C)[C@@H]1/C(=C/C2CC2)N2C(=O)C[C@@H](c3ccccc3)N=C2N1Cc1ccc2c(c1)OCO2	.	.	-6	.	.	.
CN(C)c1cccc(/C=C2\CC3(OC(=O)c4ccccc4)CCCN2C3)c1 (stereo not drawn)	.	.	2	.	.	.
CCCCOCCCNC(=O)C[C@H]1C[C@@]2(C(=O)OC)C(=C[C@H](C(C)C)O[C@@H]2C2CC2)N(CCC2=CCCCC2)C1=O	.	.	-8	.	.	.
O=C(Nc1ccccc1C(=O)O)c1cc(S(=O)(=O)Nc2cccc(F)c2)ccc1Cl	-15	4	-19	-8	31*	1
CCN(CC(=O)NCc1cccs1)C(=O)c1cccc(S(=O)(=O)Nc2cccc(C)c2)c1	-1	3	-3	7	31*	9
CC1CCCN(CC(=O)Nc2ccc(S(=O)(=O)NC3CCCCC3)cc2)C1 (stereo not drawn)	-15	6	0	-3	28*	0
Cc1ccc(CNC(=O)CCS(=O)(=O)c2cc3c(cc2Br)CCN3C(=O)C2CC2)o1	.	.	4	.	.	.
CC1CCN(S(=O)(=O)c2cccc(C(=O)N(Cc3ccccc3)c3ccccn3)c2)CC1	6	25*	-3	3	0	5
O=C(N1CCC(n2nc(-c3ccccc3)oc2=O)CC1)C1(c2ccccc2)CCCC1	.	.	2	.	.	.
CC(=O)N1CCc2cc(S(=O)(=O)NC3CCN(C(=O)CCl)CC3)ccc21	.	.	7	.	.	.
Cc1ccc(-n2c(SCC(=O)c3ccccc3Cl)nnc2-c2cnccn2)cc1	.	.	-6	.	.	.
O=S(=O)(N/N=C/c1ccc2c(c1)OCO2)c1ccc(Br)cc1	1	26*	2	-1	1	7
COC(=O)C1CN(Cc2ccccc2)CCS(=O)(=O)N1Cc1cn(Cc2ccc(Cl)cc2)nn1 (stereo not drawn)	.	.	2	.	.	.
C=CCN(CC#Cc1ccccc1)CC1CC1	.	.	-4	.	.	.
Oc1ccc2ccccc2c1CNc1ccc2ccccc2c1	24	-3	40*	13	.	15
CCCC1CCC2(CC1)CCC2OC(=S)NCCc1ccc(Cl)cc1 (stereo not drawn)	.	.	-9	.	.	.
N=C1/C(=C\c2ccc(-c3ccc(C(=O)O)cc3)o2)C(=O)N=C2SC=C(c3ccccc3)N12	-4	28*	-4	34*	.	25
CCC(=O)Nc1cccc(C2=NN(c3ccccc3)C(c3ccc(OC)cc3)C2)c1 (stereo not drawn)	2	1	-5	3	7	11
Cc1ccc(Cl)cc1NS(=O)(=O)Cc1ccccc1	-2	3	4	6	30*	1
COc1ccc2c(c1)CN1C(=O)N(Cc3ccccc3)S(=O)(=O)CC21 (stereo not drawn)	.	.	-7	.	.	.
CC1CC(NC(=O)C2(C)CC2(Cl)Cl)CC(C)(C)C1 (stereo not drawn)	-6	26*	-9	-1	-4	2
